Assay results published in ChEMBL document CHEMBL1687867, “Thiazolidione derivatives as novel antibiofilm agents: design, synthesis, biological evaluation, and structure-activity relationships” (2011).
≈ marks a conversion by molar mass, not a printed value.

Experiments:
[1] = test system: Staphylococcus epidermidis; assay: Antibacterial activity against Staphylococcus epidermidis ATCC 35984 assessed as inhibition of biofilm production after 6 hrs; assay type: functional, RP62A; settings: in the assay text read “after 18 hrs” for “after 6 hrs”
Summary of the method: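 Young S. epidermidis biofilm grown 6 h at 37 °C in TSB with glucose in microtiter wells, washed four times with PBS, then exposed to fresh TSB carrying serially diluted compounds for 18 h at 37 °C. After PBS washes, methanol fixation 15 min, air drying and crystal violet staining. Washed dried biofilm served as blank (subtracted), TSB-only biofilm as positive control; triplicate wells, three repeats.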

[2] = test system: Staphylococcus epidermidis; assay: Antibacterial activity against Staphylococcus epidermidis ATCC 35984 by broth microdilution method; assay type: functional; settings: RP62A
Summary of the method: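 MIC determined by CLSI broth microdilution […].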

[3] = test system: Staphylococcus epidermidis; assay: Antibacterial activity against Staphylococcus epidermidis ATCC 35984 assessed as inhibition of biofilm production after 18 hrs

SMILES	Biofilm inhibitory concentration [1] [µM]	MIC [2] [µM]	INH [3] [µM]
Cc1ccccc1/N=C1/S/C(=C\c2ccc(-c3cccc(C(=O)O)c3)o2)C(=O)N1c1ccccc1C	25	12.5 (≈ 6.18 µg/mL)	–
CCOC(=O)C1=C(c2ccccc2)N=c2s/c(=C\c3ccc(OCC(=O)O)cc3)c(=O)n2C1c1ccc(OC)cc1 (stereo not given)	50	25 (≈ 14.3 µg/mL)	–
COc1ccc(/N=C2/S/C(=C\c3ccc(-c4cccc(C(=O)O)c4)o3)C(=O)N2c2ccc(OC)cc2)cc1	–	6.25 (≈ 3.29 µg/mL)	6.25
CCOC(=O)C1=C(c2ccccc2)N=c2s/c(=C\c3cccc([N+](=O)[O-])c3)c(=O)n2C1c1ccc(OC)cc1 (stereo not given)	>200	> 200	–
CCOC(=O)C1=C(c2ccccc2)N=c2s/c(=C\c3ccc(N(C)C)cc3)c(=O)n2C1c1ccc(OC)cc1 (stereo not given)	>200	> 200	–
COc1ccc(C/N=C2/S/C(=C\c3ccc(-c4cccc(C(=O)O)c4)o3)C(=O)N2Cc2ccc(OC)cc2)cc1	–	50 (≈ 27.7 µg/mL)	–
CCOC(=O)C1=C(c2ccccc2)N=c2s/c(=C\c3ccc(-c4cccc(C(=O)O)c4)o3)c(=O)n2C1c1ccccc1 (stereo not given)	>200	> 200	–
CCOC(=O)C1=C(c2ccccc2)N=c2s/c(=C\c3ccc(-c4cccc(C(=O)OC)c4)o3)c(=O)n2C1c1ccccc1 (stereo not given)	>200	> 200	–
CCOC(=O)C1=C(c2ccccc2)N=c2s/c(=C\c3cccc(O)c3)c(=O)n2C1c1ccc(OC)cc1 (stereo not given)	>200	> 200	–
Cc1ccccc1/N=C1/S/C(=C\c2ccc(-c3ccc(C(=O)O)cc3)o2)C(=O)N1c1ccccc1C	–	3.12 (≈ 1.55 µg/mL)	6.25
CCOC(=O)C1=C(c2ccccc2)N=c2s/c(=C\c3ccc(O)c(OC)c3)c(=O)n2C1c1ccc(OC)cc1 (stereo not given)	>200	> 200	–
CCOC(=O)C1=C(c2ccccc2)N=c2s/c(=C\c3ccc(OCC(=O)O)cc3)c(=O)n2C1c1ccc2c(c1)OCO2 (stereo not given)	50	25 (≈ 14.6 µg/mL)	–
CCOC(=O)C1=C(c2ccccc2)N=c2s/c(=C\c3ccc(-c4cccc(C(=O)O)c4)o3)c(=O)n2C1c1ccc(OC)cc1 (stereo not given)	25	6.25 (≈ 3.79 µg/mL)	–
CCOC(=O)C1=C(c2ccccc2)N=c2s/c(=C\c3ccc(-c4cccc(C(=O)OC)c4)o3)c(=O)n2C1c1ccc(OC)cc1 (stereo not given)	>200	> 200	–
Cc1ccc(/N=C2/S/C(=C\c3ccc(-c4cccc(C(=O)O)c4)o3)C(=O)N2c2ccc(C)cc2)cc1	12.5	6.25 (≈ 3.09 µg/mL)	–
COc1ccc(C/N=C2/S/C(=C\c3ccc(OCC(=O)O)cc3)C(=O)N2Cc2ccc(OC)cc2)cc1	25	12.5 (≈ 6.48 µg/mL)	–
CCOC(=O)C1=C(c2ccccc2)N=c2s/c(=C\c3ccc(O)cc3)c(=O)n2C1c1ccc(OC)cc1 (stereo not given)	>200	> 200	–
CCOC(=O)C1=C(c2ccccc2)N=c2s/c(=C\c3ccc(-c4cccc(C(=O)O)c4)o3)c(=O)n2C1c1ccc2c(c1)OCO2 (stereo not given)	25	6.25 (≈ 3.88 µg/mL)	–
